Test results: ChEMBL document CHEMBL1208737, “Synthesis and in vitro evaluation of N-alkyl-3-hydroxy-3-(2-imino-3-methyl-5-oxoimidazolidin-4-yl)indolin-2-one analogs as potential anticancer agents” (2010)

Columns and labels:
Format in all cases: functional
CCRF-CEM = test: Growth inhibition of human CCRF-CEM cells by sulforhodamine B assay
Outline: (§1)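 Five-dose response testing across a 57-line human tumour panel (leukemia, non-small cell lung, colon, CNS, melanoma, ovarian, renal, prostate, breast), done after a single-dose primary screen run per the NCI method. Effect plotted against log10 molar drug concentration for each cell line. GI50 is the concentration giving a 50% reduction in net protein increase versus control cells.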

HL-60(TB) = test: Growth inhibition of human HL-60(TB) cells by sulforhodamine B assay; outline: as §1
K562 = test: Growth inhibition of human K562 cells by sulforhodamine B assay; outline: as §1
MOLT-4 = test: Growth inhibition of human MOLT4 cells by sulforhodamine B assay; outline: as §1
[1] = Growth inhibition of human […] cells by sulforhodamine B assay; outline: as §1
A549 = test: Growth inhibition of human A549 cells by sulforhodamine B assay
Outline: (§2)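 Five-dose response testing across the 57-line human tumour panel. Growth effect was plotted against log10 drug concentration for each cell line. GI50 is the molar concentration giving a 50% reduction in net protein increase relative to untreated control cells. TGI (total growth inhibition) and LC50 (concentration lethal to 50% of cells) were read from the same curves.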

EKVX = test: Growth inhibition of human EKVX cells by sulforhodamine B assay; outline: as §1
HOP-62 = test: Growth inhibition of human HOP62 cells by sulforhodamine B assay; outline: as §1
NCI-H226 = test: Growth inhibition of human NCI-H226 cells by sulforhodamine B assay; outline: as §1
NCI-H23 = test: Growth inhibition of human NCI-H23 cells by sulforhodamine B assay; outline: as §1
NCI-H322M = test: Growth inhibition of human NCI-H322M cells by sulforhodamine B assay; outline: as §1
NCI-H460 = test: Growth inhibition of human NCI-H460 cells by sulforhodamine B assay; outline: as §1
NCI-H522 = test: Growth inhibition of human NCI-H522 cells by sulforhodamine B assay; outline: as §1
COLO 205 = test: Growth inhibition of human COLO205 cells by sulforhodamine B assay; outline: as §1
HCC 2998 = test: Growth inhibition of human HCC2998 cells by sulforhodamine B assay; outline: as §1
HCT-116 = test: Growth inhibition of human HCT116 cells by sulforhodamine B assay; outline: as §1
HCT-15 = test: Growth inhibition of human HCT15 cells by sulforhodamine B assay; outline: as §1
HT-29 = test: Growth inhibition of human HT-29 cells by sulforhodamine B assay; outline: as §1
KM12 = test: Growth inhibition of human KM12 cells by sulforhodamine B assay; outline: as §1
SW-620 = test: Growth inhibition of human SW620 cells by sulforhodamine B assay; outline: as §1
SF-268 = test: Growth inhibition of human SF268 cells by sulforhodamine B assay; outline: as §1
SF-295 = test: Growth inhibition of human SF295 cells by sulforhodamine B assay; outline: as §1
SF-539 = test: Growth inhibition of human SF539 cells by sulforhodamine B assay; outline: as §1
SNB-19 = test: Growth inhibition of human SNB19 cells by sulforhodamine B assay; outline: as §1
SNB-75 = test: Growth inhibition of human SNB75 cells by sulforhodamine B assay; outline: as §1
LOX IMVI = test: Growth inhibition of human LOXIMVI cells by sulforhodamine B assay; outline: as §2
Malme-3M = test: Growth inhibition of human MALME-3M cells by sulforhodamine B assay; outline: as §1
M14 = test: Growth inhibition of human M14 cells by sulforhodamine B assay; outline: as §1
[2] = read-out: LC50 (the source's name)

## COc1ccc(CN2C(=O)C(O)(C3C(=O)NC(=N)N3C)c3cc(Cl)ccc32)cc1 (stereo not drawn)
CCRF-CEM
  GI50: 2.06 µM
CCRF-CEM; [2]
  CC50: > 100 µM
HL-60(TB)
  GI50: 3.22 µM
  LC50: > 100 µM
K562
  GI50: 5.04 µM
K562; [2]
  CC50: > 100 µM
MOLT-4
  GI50: 2.94 µM
MOLT-4; [2]
  CC50: > 100 µM
[1]
  GI50: 2.62 µM
[1]; [2]
  CC50: > 100 µM
A549
  GI50: 0.19 µM
  LC50: 10.9 µM
  TGI: 1.96 µM
EKVX
  GI50: 28.5 µM
  LC50: > 100 µM
HOP-62
  GI50: 5.12 µM
HOP-62; [2]
  CC50: > 100 µM
NCI-H226
  GI50: 26.8 µM
NCI-H226; [2]
  CC50: > 100 µM
NCI-H23
  GI50: 4.74 µM
  LC50: > 100 µM
NCI-H322M
  GI50: 14.3 µM
NCI-H322M; [2]
  CC50: > 100 µM
NCI-H460
  GI50: 26.8 µM
  LC50: > 100 µM
NCI-H522
  GI50: 1.86 µM
  LC50 (concentration killing 50% of cells): 20.5 µM
COLO 205
  GI50: 14.3 µM
COLO 205; [2]
  CC50: > 100 µM
HCC 2998
  GI50: 18.7 µM
  LC50: 73.9 µM
HCT-116
  GI50: 3 µM
  LC50: 34.5 µM
HCT-15
  GI50: 12.6 µM
  LC50 (concentration killing 50% of starting cells): > 100 µM
HT-29
  GI50: 1.38 µM
  LC50: 44.1 µM
KM12
  GI50: 2.05 µM
KM12; [2]
  CC50: 30 µM
SW-620
  GI50: 2.59 µM
SW-620; [2]
  CC50: 49.6 µM
SF-268
  GI50: 3.31 µM
SF-268; [2]
  CC50: 64.9 µM
SF-295
  GI50: 3.71 µM
SF-295; [2]
  CC50: > 100 µM
SF-539
  GI50: 3.12 µM
SF-539; [2]
  CC50: 79.1 µM
SNB-19
  GI50: 17.2 µM
SNB-19; [2]
  CC50: > 100 µM
SNB-75
  GI50: 3.39 µM
SNB-75; [2]
  CC50: > 100 µM
LOX IMVI
  GI50: 0.75 µM
  TGI: 11.8 µM
LOX IMVI; [2]
  CC50: 60 µM
Malme-3M
  GI50: 29.6 µM
Malme-3M; [2]
  CC50: > 100 µM
M14
  GI50: 3.59 µM
  LC50: 61.4 µM
